# Bioassay records deposited in PubChem by several laboratories.
# MEKK3 PB1 HTS: modulators of MEKK3-MEK5 PB1 binding, primary screen, biochemical, wildtype MEKK3, multiplex bead flow cytometry, Alexa488-MEK5; Mitogen-activated protein kinase kinase kinase 3 (Homo sapiens), Q99759; bead-based flow cytometry, Alexa488-MEK5 binding to MEKK3; actives lie on both sides; 0 = blocked by unlabeled MEK5, 100 = vehicle; binding response (% of control), % at 10 µM; 290,000 tested, 1.4% active;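 active = binding response more than 3 SD above or below the average of its plate-row segment, actives on both sides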;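 note: Alexa488 bead fluorescence after subtracting the streptavidin-only scavenger bead signal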
# Target sequence (Q99759 whole entry, looked up): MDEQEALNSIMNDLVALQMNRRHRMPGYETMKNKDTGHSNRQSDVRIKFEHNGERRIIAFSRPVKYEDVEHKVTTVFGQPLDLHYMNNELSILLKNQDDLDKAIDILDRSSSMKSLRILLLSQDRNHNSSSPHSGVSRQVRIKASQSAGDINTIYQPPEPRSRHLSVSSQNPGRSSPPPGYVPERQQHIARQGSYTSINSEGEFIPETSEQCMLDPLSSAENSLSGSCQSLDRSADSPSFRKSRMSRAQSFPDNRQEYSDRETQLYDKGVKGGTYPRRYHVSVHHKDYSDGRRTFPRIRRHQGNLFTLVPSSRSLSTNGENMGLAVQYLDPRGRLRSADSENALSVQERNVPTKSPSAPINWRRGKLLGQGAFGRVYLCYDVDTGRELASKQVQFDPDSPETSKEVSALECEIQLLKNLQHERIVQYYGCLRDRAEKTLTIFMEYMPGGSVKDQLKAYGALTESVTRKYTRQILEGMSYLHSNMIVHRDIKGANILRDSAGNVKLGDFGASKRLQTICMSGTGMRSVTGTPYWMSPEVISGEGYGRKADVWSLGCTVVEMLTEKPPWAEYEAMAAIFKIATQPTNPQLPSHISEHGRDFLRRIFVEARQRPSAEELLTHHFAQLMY
# WT yeast gro inh: growth inhibition of WT strain, primary screen, mitochondrial fusion inhibitor project, WT and mutant strains, chemical genetic | mitochondrial fusion phenotypic screen | inhibition, % at 10 µM | 190,000 tested, 2.1% active; in the data active = inhibition above about 58%; tested in S. cerevisiae
# MEKK2 WT-MEK5: modulators of MEK5 binding to wildtype MEKK2, primary screen, biochemical, multiplex bead flow cytometry, Alexa488-MEK5; binding response (% of control), % at 10 µM; Mitogen-activated protein kinase kinase kinase 2 (Homo sapiens), Q9Y2U5; 290,000 tested, 1.1% active; Alexa488-MEK5 binding to MEKK2 WT; actives lie on both sides; in the data active = binding response below about 67% or above about 130%
# ABCG2 block: ABCG2 efflux pump inhibitors, primary screen, multiplex with ABCB1, IgMXP3 cells, flow cytometry; inhibition, % at 6.6 µM; Broad substrate specificity ATP-binding cassette transporter ABCG2 (Homo sapiens), Q9UNQ0; 190,000 tested, 0.1% active; JC-1 efflux; AID 1325, 2008;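 active = inhibition above 80%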;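 note: 0% = DMSO and 100% = nicardipine control wells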
#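 Test system: IgMXP3 (ABCG2) plus far-red-tagged CCRF-Adr (ABCB1) cells / Amount: 3 million cells/mL in well / Reagent: JC-1 transporter substrate / Timing: 10 min compound exposure, 25 °C / Signal: flow cytometry, 530 nm JC-1 signal / Read-out: percent efflux inhibition, scaled nicardipine 100% to DMSO 0% / Benchmarks: nicardipine as high control, DMSO as low control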
# MEKK2mut PB1 HTS: MEK5 binding signal on mutant MEKK2 PB1, primary screen, biochemical, multiplex bead flow cytometry, Alexa488-MEK5. Alexa488-MEK5 binding to MEKK2 mutant. percent response, % at 10 µM. 290,000 tested, 0.35% active. AID 1530, 2009; in the data active = percent response above about 24%, passing the limit was not always enough
# ABCB1 inh: ABCB1 efflux pump inhibitors, primary screen, cell-based, multiplex, flow cytometry, ABCG2 counter-screen | CCRF-Adr cells, JC-1 efflux | inhibition, % at 6.6 µM | 190,000 tested, 0.067% active | ATP-dependent translocase ABCB1 (Homo sapiens), P08183; in the data active = inhibition above about 40%;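 note: 0% = vehicle and 100% = reference inhibitor; higher value means more JC-1 retained so stronger ABCB1 efflux block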
# MEKK2wt confirm: modulators of MEK5 binding to wildtype MEKK2, confirmation, biochemical, single concentration, multiplex bead flow cytometry. AID 1892, 2009. shares compounds with MEKK3 PB1 HTS. Alexa488-MEK5 binding to MEKK2 WT; actives lie on both sides. 5,900 tested, 2.4% active. binding response (% of control), % at 10 µM; in the data active = binding response below about 16% or above about 210%; inactive = in between
# MEKK2mut-MEK5: mutant MEKK2 PB1-MEK5 binding signal retest – biochemical, single concentration, multiplex bead flow cytometry, confirmation; 5,900 tested, 2% active; percent response, % at 10 µM; Alexa488-MEK5 binding to MEKK2 mutant; shares compounds with MEKK3 PB1 HTS; AID 1893, 2009; in the data active = percent response mostly above about 71%, no sharp cut-off; inactive = mostly below about 38%;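 note: higher means compound restores mutant binding toward wildtype level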
# MEKK3 confirm: MEKK3 wild-type PB1 binding to MEK5, inhibitors, confirmation, biochemical, bead multiplex flow cytometry, single concentration, wildtype. 5,900 tested, 1.8% active. Alexa488-MEK5 binding to MEKK3; hits give low values. AID 1894, 2009. shares compounds with MEKK3 PB1 HTS. binding response (% of control), % at 10 µM;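 active = binding response below 72% of control, or above a set upper limit, though filed actives all read lower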;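 note: 100% = DMSO only wells and 0% = binding blocked by excess unlabeled MEK5; lower values mean stronger disruption of MEK5 binding to MEKK3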
# * hit, by the source's call; / = no result given; [ ] = dose if it differs, or a comment. Hits are enriched below; roughly 3.5% of the tested compounds scored in any of these assays.
SMILES,MEKK3 PB1 HTS,WT yeast gro inh,MEKK2 WT-MEK5,ABCG2 block,MEKK2mut PB1 HTS,ABCB1 inh,MEKK2wt confirm,MEKK2mut-MEK5,MEKK3 confirm
CCOC(=O)c1cccc(NC(=O)c2cccnc2)c1,102,8,105,2,6,0,/,/,/
COc1cc(C(=O)NC(=S)Nc2ccc([N+](=O)[O-])cc2)cc(OC)c1OC,141*,6,103,2,2,0,104,4,103
Cc1cc(C)n(CCCN2C(=O)c3cccc4cccc(c34)C2=O)n1,101,56,100,11,1,2,/,/,/
CN1C(=O)C(CC(=O)N2CCN(C(c3ccccc3)c3ccccc3)CC2)N(C)C1=O (stereo not drawn),1.0*[inhibitor],-5,1.0*[inhibitor],4,-17,1,105,2,102
O=C(C[n+]1cc(-c2ccc(Cl)c(Cl)c2)n2c1CCC2)OCc1ccccc1,155*,-3,123,4,1,1,109,3,97
Cc1nc(SCC(=O)c2ccc(F)cc2)c([N+](=O)[O-])[nH]1,102,2,104,7,4,1,/,/,/
C=C(C)[C@@H]1CC=C(CN2CCC(N3CCC(C(=O)N4CCCC4)CC3)CC2)CC1,94,19,142*,8,31,0,129,19,110
Cc1ccc(Nc2nc(NCc3ccco3)c3ccccc3n2)cc1,107,94*,191*,2,77*,2,177,49,102
O=C(Nc1ccccc1)c1ccc(NCc2cccnc2)c(S(=O)(=O)N2CCOCC2)c1,123*,13,129,9,7,1,100,-4,97
Cc1ccc(N2CC(C(=O)Nc3nc4ccc(S(C)(=O)=O)cc4s3)CC2=O)cc1 (stereo not drawn),99,/,101,/,-3,/,/,/,/
O=C1/C(=C\c2ccco2)SC(=S)N1c1ccc(O)cc1,96,6,91,0,-4,0,/,/,/
Cc1cc(C(=O)Nc2ccc(N3CCCC3)c(Cl)c2)ccc1[N+](=O)[O-],135*,29,130,1,2,0,110,-2,103
COc1cc(OC)cc(C(=O)NNC(=O)c2ccccn2)c1,135*,-13,106,-8,0,-1,113,5,105
C=CCCc1ccc(C#N)c(SCc2c(C(=O)OCC)c3cc(OC(C)=O)c(Br)cc3n2C)n1,103,-2,81,-1,17,0,/,/,/
COc1ccc(C[C@H]2CN3C(=NC[C@@H]3Cc3ccccc3)N2CCNC(=O)CCC2CCCCC2)cc1,110,5,179*,2,40,1,134,19,106
COCc1nnc(NS(=O)(=O)c2ccc(C)cc2)s1,0.0*[inhibitor],-18,0.0*[inhibitor],-1,-16,0,99,-2,99
CCOCCCn1c(=S)[nH]c2cc(C(=O)NCCCN(CC)CC)ccc2c1=O,95,5,97,2,-3,0,/,/,/
CN1CCN(S(=O)(=O)c2ccc3c(c2)NC(=O)C2CCCN32)CC1 (stereo not drawn),108,-22,102,2,0,0,/,/,/
CC1=C(C(N)=O)C(c2ccc(Br)cc2)n2nc(CCCO)nc2N1 (stereo not drawn),72,/,44*[inhibitor],/,-11,/,107,4,103
CCCS/C(N)=N/N=C/c1ccccc1O,108,5,107,4,10,0,/,/,/
